Most compounds without a hit are left out; they make up all but 4.1% or so of the library.
RGS4 act: RGS4 potentiation or activation; B-score at 10 µM; HEK293 M3R/inducible RGS4, carbachol calcium flux Fluo4; active compounds read low; 0.92% of 310,000 active;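 active means B-score of the integrated calcium signal more than 4 SD below the library mean, with starting fluorescence not abnormally high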;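 further: negative B-score means reduced calcium response which marks RGS4 activation or potentiation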
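test system = HEK293 cells with stable M3R and inducible RGS4 | schedule = recording 10 s baseline at 1 Hz, 100 s post-agonist | technique = Fluo4-AM (2 µM) calcium-flux fluorescence, kinetic read | measure = Agonist-evoked peak-minus-minimum fluorescence over baseline, integrated ratio, B score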
MrgX1 ag: human MrgX1 receptor agonism, primary screen; Q96LB2; MrgX1-HEK293 cells, Fluo-4 calcium fluorescence, agonist mode; active compounds read high; B-score at 10 µM; 0.44% of 310,000 active; AID 588627;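 active means calcium response B-score plate-corrected fluorescence ratio at least 3 library SD, with starting fluorescence B-score inside 5 SD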
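Test system: Stable human MrgX1 HEK293 cell line | Schedule: Overnight plating before 1 h dye loading | Read-out basis: Baseline-normalised fluorescence change ratio, B-scored | Detection: Kinetic calcium dye fluorescence, Fluo-4 NW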
MrgX1 allo act: allosterically activates human MrgX1 receptor signaling | AID 588675 | MrgX1-HEK293, Fluo-4 calcium flux, FDSS; active compounds read high | Q96LB2 | B-score at 10 µM | 0.63% of 310,000 active;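 active means plate-corrected calcium response at least 3 library SD above typical, normal starting fluorescence, not activating the receptor alone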;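 further: compound read alongside a low EC10 to EC30 dose of BAM8-22 agonist; peak minus trough fluorescence over baseline measured at the second addition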
RGS4 inh: inhibitors of human RGS4; HEK293 M3R/RGS4 inducible, Fluo-4 calcium flux; active compounds read high; triggered by carbachol at its EC20; 0.45% of 310,000 active; B-score at 10 µM; AID 463165;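 active means B-score, a plate-corrected calcium signal, over three deviations above library mean, with baseline fluorescence within five deviations of library mean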;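 further: RGS4 expression induced by doxycycline in cells with stable M3 receptor; B-score is computed from the integrated fluorescence ratio over baseline after carbachol; higher B-score means a larger calcium signal and so more RGS4 inhibition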
Target sequence (P49798 whole entry, looked up): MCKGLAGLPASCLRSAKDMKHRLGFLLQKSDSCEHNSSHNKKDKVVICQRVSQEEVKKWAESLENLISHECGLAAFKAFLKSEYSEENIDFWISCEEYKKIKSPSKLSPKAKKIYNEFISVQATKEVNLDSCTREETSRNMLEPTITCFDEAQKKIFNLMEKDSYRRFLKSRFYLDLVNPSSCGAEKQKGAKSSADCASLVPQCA
MrgX1 antag: human MrgX1 receptor antagonism, primary screen. Q96LB2. MRGX1-HEK293 calcium flux, Fluo-4, BAM8-22 antagonism; active compounds read low. B-score at 10 µM. 1.3% of 310,000 active. AID 588676;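 active means calcium-response B-score plate-corrected more than 3 library SD below zero, starting fluorescence within 5 deviations, no agonist response on first addition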;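 further: peak minus trough fluorescence over baseline after final BAM8-22 challenge near maximal dose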
Kir21 block: Kir2.1 (mouse) channel inhibition; P35561; HEK293-Kir2.1, FluxOR thallium flux fluorescence; active compounds read low; B-score at 10 µM; 0.85% of 310,000 active; AID 1672;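 active means fluorescence ratio B-score at or below minus 3 SD of library scores, with starting-brightness B-score within 2 SD, cut at about -4.2 in these data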;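 further: channel flux triggered by added potassium and thallium sulfate stimulus; B-score of peak minus minimum fluorescence over baseline after thallium stimulus; more negative B-score means stronger Kir2.1 block with less thallium influx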
Target sequence (P35561 whole entry, looked up): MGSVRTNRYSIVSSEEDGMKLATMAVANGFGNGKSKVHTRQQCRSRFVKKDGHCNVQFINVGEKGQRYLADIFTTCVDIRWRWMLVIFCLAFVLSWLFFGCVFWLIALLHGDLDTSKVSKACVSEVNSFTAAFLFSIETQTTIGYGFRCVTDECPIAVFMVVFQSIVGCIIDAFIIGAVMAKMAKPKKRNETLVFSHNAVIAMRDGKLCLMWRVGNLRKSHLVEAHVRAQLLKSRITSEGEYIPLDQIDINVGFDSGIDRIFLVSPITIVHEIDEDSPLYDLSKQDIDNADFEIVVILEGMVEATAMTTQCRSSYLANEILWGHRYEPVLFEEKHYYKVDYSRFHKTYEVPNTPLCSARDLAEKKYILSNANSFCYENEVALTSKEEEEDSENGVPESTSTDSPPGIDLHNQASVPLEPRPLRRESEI
Numbers stand for hits.

`COc1ccc(/C=C/C(=O)NC(=S)NNC(=O)c2cnccn2)cc1` gave RGS4 act inactive, MrgX1 ag inactive, MrgX1 allo act inactive, RGS4 inh inactive, MrgX1 antag -6.5 and Kir21 block inactive.
CCN1CCN(S(=O)(=O)c2ccc(Cl)c(C(=O)NC(C)c3ccccc3Cl)c2)CC1 (stereo unspecified) was read as RGS4 act inactive, MrgX1 ag inactive, MrgX1 allo act inactive, RGS4 inh inactive, MrgX1 antag -5.4 and Kir21 block inactive.
Screening CSCC[C@H](NC(=O)OC(C)(C)C)C(=O)N1CCC(C(=O)N[C@@H](Cc2c[nH]c3ccccc23)C(=O)O)CC1 returned RGS4 act inactive, MrgX1 ag inactive, MrgX1 allo act inactive, RGS4 inh inactive, MrgX1 antag inactive and Kir21 block inactive.
Screening CCCN1Cc2cccc(C(=O)NCc3ccccc3OC)c2C1=O returned RGS4 act inactive, MrgX1 ag inactive, MrgX1 allo act inactive, RGS4 inh inactive, MrgX1 antag inactive and Kir21 block inactive.
CCC(C)Sc1nnc(Cc2cc(=O)[nH]c(=O)[nH]2)n1-c1ccc(F)cc1 (stereo unspecified) was read as RGS4 act inactive, MrgX1 ag inactive, MrgX1 allo act inactive, RGS4 inh inactive, MrgX1 antag inactive and Kir21 block inactive.
Cc1cc(NC(=O)COC(=O)c2nccnc2N)n(-c2ccccc2)n1 was read as RGS4 act inactive, MrgX1 ag inactive, MrgX1 allo act inactive, RGS4 inh inactive, MrgX1 antag inactive and Kir21 block inactive.
For c1ccc(-c2nnsc2-c2ncc[nH]2)cc1 the results were RGS4 act inactive, MrgX1 ag inactive, MrgX1 allo act inactive, RGS4 inh inactive, MrgX1 antag inactive and Kir21 block inactive.
CN(C)S(=O)(=O)c1ccc2c(c1)c(=O)c(C(=O)NCCCN1CCCCCC1)cn2C was read as RGS4 act inactive, MrgX1 ag inactive, MrgX1 allo act inactive, RGS4 inh inactive, MrgX1 antag inactive and Kir21 block inactive.
O=C(CSc1nnc(COc2ccc(Cl)cc2)o1)N1CCN(c2ccccc2)CC1 was read as RGS4 act inactive, MrgX1 ag inactive, MrgX1 allo act inactive, RGS4 inh inactive, MrgX1 antag inactive and Kir21 block inactive.
`O=C(/C=C/c1ccco1)NC(=S)Nc1nc(-c2ccc3ccccc3c2)cs1` gave RGS4 act inactive, MrgX1 ag inactive, MrgX1 allo act inactive, RGS4 inh inactive, MrgX1 antag -6.6 and Kir21 block inactive.
Cc1ccc(CN(c2ccc(C(=O)N3CCc4ccccc4C3)cc2)S(C)(=O)=O)cc1 was read as RGS4 act inactive, MrgX1 ag inactive, MrgX1 allo act inactive, RGS4 inh inactive, MrgX1 antag inactive and Kir21 block inactive.
CCSc1nc2ccccc2n1CC(=O)N1CCOCC1 was read as RGS4 act inactive, MrgX1 ag inactive, MrgX1 allo act inactive, RGS4 inh inactive, MrgX1 antag inactive and Kir21 block inactive.
Screening Cc1ccc(NC(=O)CCC(=O)N/N=C/c2ccc(O)cc2O)cc1 returned RGS4 act inactive, MrgX1 ag inactive, MrgX1 allo act inactive, RGS4 inh inactive, MrgX1 antag inactive and Kir21 block inactive.
Screening CSc1ccc(CN(C)C(=O)c2cccc(S(=O)(=O)NCc3ccccc3)c2)cc1 returned RGS4 act inactive, MrgX1 ag inactive, MrgX1 allo act inactive, RGS4 inh inactive, MrgX1 antag -5.1 and Kir21 block inactive.
For COc1ccccc1OCC#CCn1ccnc1 the results were RGS4 act inactive, MrgX1 ag inactive, MrgX1 allo act inactive, RGS4 inh inactive, MrgX1 antag inactive and Kir21 block inactive.
Screening Brc1cc2c(cc1-c1nc3ccccc3s1)OCO2 returned RGS4 act inactive, MrgX1 ag inactive, MrgX1 allo act inactive, RGS4 inh inactive, MrgX1 antag inactive and Kir21 block inactive.
`Cc1ccc(N(CC(=O)NC2CCCCC2)C(=O)CNC(=O)c2cccs2)cc1` gave RGS4 act inactive, MrgX1 ag inactive, MrgX1 allo act inactive, RGS4 inh inactive, MrgX1 antag inactive and Kir21 block inactive.
`COc1ccc(C2c3ccc4ccccc4c3Oc3ncn(CCO)c(=N)c32)cc1` (stereo unspecified) gave RGS4 act inactive, MrgX1 ag inactive, MrgX1 allo act inactive, RGS4 inh inactive, MrgX1 antag inactive and Kir21 block -5.21.
`COc1ccc2ccccc2c1CNC(C)CCc1ccccc1` (stereo unspecified) gave RGS4 act inactive, MrgX1 ag inactive, MrgX1 allo act inactive, RGS4 inh inactive, MrgX1 antag inactive and Kir21 block -7.74.
For COc1ccccc1CNC(=O)Cn1ccc2cc(S(=O)(=O)N3CCCC3)ccc21 the results were RGS4 act inactive, MrgX1 ag inactive, MrgX1 allo act inactive, RGS4 inh inactive, MrgX1 antag inactive and Kir21 block inactive.
Screening COc1cc(C(c2c(O)nc(SC)[nH]c2=O)c2c(O)nc(SC)[nH]c2=O)cc(OC)c1OC returned RGS4 act inactive, MrgX1 ag inactive, MrgX1 allo act inactive, RGS4 inh inactive, MrgX1 antag -4.7 and Kir21 block inactive.
For CN(C)S(=O)(=O)c1ccc(N2CCCC2)c(C(=O)N2CCN(S(=O)(=O)c3cccc(F)c3)CC2)c1 the results were RGS4 act inactive, MrgX1 ag inactive, MrgX1 allo act inactive, RGS4 inh inactive, MrgX1 antag inactive and Kir21 block inactive.
Screening COc1ccc(/C=C/C(=O)NC(=S)Nc2ccccn2)cc1 returned RGS4 act inactive, MrgX1 ag inactive, MrgX1 allo act 7.1, RGS4 inh inactive, MrgX1 antag inactive and Kir21 block inactive.
`O=C(c1ccco1)N(CCC(c1ccccc1)c1ccco1)Cc1ccc(F)cc1` (stereo unspecified) gave RGS4 act inactive, MrgX1 ag inactive, MrgX1 allo act inactive, RGS4 inh inactive, MrgX1 antag inactive and Kir21 block -4.4.
`COC(=O)c1c(C(=O)OC)c2ccccn2c1C(=O)c1ccccc1` gave RGS4 act inactive, MrgX1 ag inactive, MrgX1 allo act inactive, RGS4 inh inactive, MrgX1 antag inactive and Kir21 block inactive.
Cc1ccc(S(=O)(=O)Nc2c(Cl)c(Cl)c(O)c3ccccc23)cc1 was read as RGS4 act inactive, MrgX1 ag inactive, MrgX1 allo act inactive, RGS4 inh 5.55, MrgX1 antag inactive and Kir21 block inactive.
CN(C)S(=O)(=O)c1cccc(-c2nn(-c3ccccc3)cc2/C=C2\SC(=S)NC2=O)c1 was read as MrgX1 ag inactive, MrgX1 allo act 17 and MrgX1 antag inactive.
COc1cccc(Oc2nnnn2-c2ccccc2)c1 was read as RGS4 act inactive, MrgX1 ag inactive, MrgX1 allo act inactive, RGS4 inh inactive, MrgX1 antag inactive and Kir21 block inactive.
`Clc1ccc(CN2CCC(Cc3ccccc3)CC2)cc1` gave RGS4 act inactive, MrgX1 ag inactive, MrgX1 allo act inactive, RGS4 inh inactive, MrgX1 antag inactive and Kir21 block -7.5.

Screens from PubChem BioAssay.
